Experiments:
[1] = molecular target: PRMT5/MEP50 complex (Homo sapiens, UniProt O14744); assay: Inhibition of recombinant human N-terminal FLAG-tagged PRMT5 (2 to end residues) /human N-terminal His-tagged MEP50 (2 to end residues) expressed in HEK293F cells pretreated for 15 mins followed by substrate and [3H]-SAM addition measured after 60 mins by scintillation proximity assay; type: cell-based
Outline: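 PRMT5 enzymatic inhibition measured by radiometric scintillation proximity assay; IC50 determined.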

[2] = molecular target: T1, Protein arginine N-methyltransferase 5 (Homo sapiens, UniProt O14744); assay: Inhibition of PRMT5 (unknown origin)
[3] = molecular target: T1, Protein arginine N-methyltransferase 5; assay: Inhibition of full-length N-terminal FLAG-tagged PRMT5 (unknown origin) (1 to 637 residues) expressed in baculovirus infected Sf9 insect cells using histone H4 as peptide after 5 hrs in presence of [H3]AdoMet by scintillation proximity assay

Sequence of PRMT5/MEP50 complex (O14744 whole entry): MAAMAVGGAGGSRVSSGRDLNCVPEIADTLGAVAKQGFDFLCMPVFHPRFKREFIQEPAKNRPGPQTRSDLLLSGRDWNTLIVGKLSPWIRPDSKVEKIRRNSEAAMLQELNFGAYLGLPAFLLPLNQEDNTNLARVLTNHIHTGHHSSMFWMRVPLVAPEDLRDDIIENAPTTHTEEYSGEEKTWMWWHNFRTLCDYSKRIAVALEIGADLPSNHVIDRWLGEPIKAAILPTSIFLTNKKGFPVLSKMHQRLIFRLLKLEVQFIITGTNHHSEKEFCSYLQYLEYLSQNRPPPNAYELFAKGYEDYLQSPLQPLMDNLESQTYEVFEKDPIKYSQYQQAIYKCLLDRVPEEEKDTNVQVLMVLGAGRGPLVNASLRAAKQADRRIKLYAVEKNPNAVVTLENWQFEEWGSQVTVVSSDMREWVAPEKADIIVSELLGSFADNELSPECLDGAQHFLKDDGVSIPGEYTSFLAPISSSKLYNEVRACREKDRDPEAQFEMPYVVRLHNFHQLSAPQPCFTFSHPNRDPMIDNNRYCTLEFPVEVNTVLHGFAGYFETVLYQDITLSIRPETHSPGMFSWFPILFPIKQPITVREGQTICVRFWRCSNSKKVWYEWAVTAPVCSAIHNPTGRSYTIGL
Sequence of PRMT5/MEP50 complex (Q9BQA1 whole entry, further chain): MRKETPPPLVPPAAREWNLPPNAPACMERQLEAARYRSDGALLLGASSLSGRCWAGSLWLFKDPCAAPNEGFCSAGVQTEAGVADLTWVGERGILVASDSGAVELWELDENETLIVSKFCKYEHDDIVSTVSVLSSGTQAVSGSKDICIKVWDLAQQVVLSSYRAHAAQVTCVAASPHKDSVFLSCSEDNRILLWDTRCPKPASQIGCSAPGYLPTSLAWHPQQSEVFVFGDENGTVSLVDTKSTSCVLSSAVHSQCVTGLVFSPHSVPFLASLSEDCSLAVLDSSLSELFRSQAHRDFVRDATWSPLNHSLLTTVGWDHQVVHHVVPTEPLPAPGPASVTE
T1 sequence (O14744 whole entry, the tested form may be a part): as the sequence (O14744 whole entry) above

| Compound | IC50 [1] | also measured |
| --- | --- | --- |
| O=C(CCN1CCc2ccccc2C1)Nc1cccc2ccccc12 | > 100 µM | – |
| O=C(CCN1CCc2ccccc2C1)Nc1cccc(Cl)c1 | 42.1 µM | – |
| COC(=O)c1ccccc1NC(=O)CCCN1CCc2ccccc2C1 | 87.9 µM | – |
| O=C(CCN1CCc2ccccc2C1)Nc1ccc(Oc2ccccc2)cc1 | > 100 µM | – |
| O=C(NC[C@H]1C[C@@H]2CC[N@@]1C[C@@H]2CN1CCC(Cc2ccccc2)CC1)c1ccc2c(c1)OCO2 | – | IC50 [2]: 1.5 µM |
| Nc1ncnc2c1ncn2[C@@H]1O/C(=C\[C@@H](N)CC[C@H](N)C(=O)O)[C@@H](O)[C@H]1O | – | IC50 [3]: 0.035 µM |
| Nc1ncnc2c1ncn2[C@@H]1O[C@H](C[C@@H](N)CC[C@H](N)C(=O)O)[C@@H](O)[C@H]1O [SINEFUNGIN] | – | IC50 [3]: 8.6 µM |

The next lines start with results.

| IC50 [1] | Compound | also measured |
| --- | --- | --- |
| 63 µM | O=C(CCN1CCc2ccccc2C1)Nc1cccc(OC(F)(F)F)c1 | – |
| 31.6 µM | COC(=O)c1ccccc1NC(=O)CCN1CCc2ccccc2C1 | – |
| > 100 µM | CCOC(=O)c1ccc(NC(=O)CCN2CCc3ccccc3C2)cc1 | – |
| > 100 µM | COC(=O)c1cc(F)c(F)cc1NC(=O)CCN1CCc2ccccc2C1 | – |
| 25.6 µM | N#Cc1ccccc1NC(=O)CCN1CCc2ccccc2C1 | – |
| 60 µM | COC(=O)c1ccccc1NC(=O)CN1CCc2ccccc2C1 | – |
| > 100 µM | Cc1ccc(NC(=O)CCN2CCc3ccccc3C2)c([N+](=O)[O-])c1 | – |

Reference: ChEMBL document CHEMBL4325864, “Discovery of new potent protein arginine methyltransferase 5 (PRMT5) inhibitors by assembly of key pharmacophores from known inhibitors” (Bioorg Med Chem Lett, 2018)
